{
  "source": "ChEMBL document CHEMBL3124914",
  "about": "“Cytotoxic clerodane diterpenes from Zuelania guidonia” (J Nat Prod, 2014)",
  "key": {"[1]": {"assay": "Cytotoxicity against human MIAPaCa2 cells assessed as cell viability after 24 hrs by MTT assay", "type": "functional, cell-based", "details": "MIA PaCa-2, 24 h", "in_short": "(§1)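 Cells kept at 37 °C, 5% CO2 in RPMI 1640 with 10% heat-inactivated FBS, […] streptomycin, and 100 U/mL penicillin. Seeding per well: 1.2 × 10^4 for MIA-PaCa-2, 4 × 10^4 for CCRF-CEM and CEM-ADR5000, and 2 × 10^5 for PBMCs from healthy donors. Compounds were given in DMSO (0.1% DMSO solvent control) at various concentrations for 24 h. Read-out was MTT, and IC50 was taken by nonlinear regression.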"}, "[2]": {"test_system": "CCRF-CEM", "assay": "Cytotoxicity against human CCRF-CEM cells assessed as cell viability after 24 hrs by MTT assay", "type": "functional, cell-based", "in_short": "as §1"}, "[3]": {"test_system": "PBMC", "assay": "Cytotoxicity against human PBMC assessed as cell viability after 24 hrs by MTT assay", "type": "cell-based", "in_short": "as §1"}, "[4]": {"assay": "Cytotoxicity against human CEM/ADR5000 cells assessed as cell viability after 24 hrs by MTT assay", "type": "functional, cell-based", "details": "ADR5000, 24 h", "in_short": "as §1"}},
  "data": [
    {"smiles": "CCCCCCCCCC(=O)O[C@H]1C=C2[C@@H](OC(C)=O)O[C@@H](OC(C)=O)[C@]23[C@@H](OC2OC[C@@H](O)[C@H](O)[C@H]2O)C[C@@H](C)[C@@](C)(C[C@@H](O)C2=CCOOC2)[C@@H]3C1", "note": "(relative stereo)", "values": [
      {"measurement": "IC50", "setting": "[1]", "value": "> 10", "unit": "µM"},
      {"measurement": "IC50", "setting": "[2]", "value": 8.4, "unit": "µM"},
      {"measurement": "IC50", "setting": "[3]", "value": "> 10", "unit": "µM"},
      {"measurement": "IC50", "setting": "[4]", "value": "> 10", "unit": "µM"}
    ]},
    {"smiles": "C=CC(=C)[C@H](O)C[C@]1(C)[C@H](C)C[C@H](OC(=O)CC(O)CCCCCCCCC)[C@@]23C(=C[C@H](O)C[C@@H]12)[C@@H](OC(C)=O)O[C@H]3OC(C)=O", "note": "(relative stereo)", "values": [
      {"measurement": "IC50", "setting": "[1]", "value": "> 10", "unit": "µM"},
      {"measurement": "IC50", "setting": "[2]", "value": 5.5, "unit": "µM"},
      {"measurement": "IC50", "setting": "[3]", "value": "> 10", "unit": "µM"},
      {"measurement": "IC50", "setting": "[4]", "value": "> 10", "unit": "µM"}
    ]},
    {"smiles": "C=CC(=C)CC[C@]1(C)[C@H](C)C[C@H](O)[C@@]23C(=C[C@@H](OC(=O)/C=C/c4ccccc4)C[C@@H]12)[C@@H](OC(C)=O)O[C@H]3OC(C)=O", "note": "(relative stereo)", "values": [
      {"measurement": "IC50", "setting": "[1]", "value": 4.6, "unit": "µM"},
      {"measurement": "IC50", "setting": "[2]", "value": 1.6, "unit": "µM"},
      {"measurement": "IC50", "setting": "[3]", "value": "> 10", "unit": "µM"},
      {"measurement": "IC50", "setting": "[4]", "value": 4.6, "unit": "µM"}
    ]},
    {"smiles": "COc1cccc2c1C(=O)c1c(O)c3c(c(O)c1C2=O)C[C@@](O)(C(=O)CO)C[C@@H]3O[C@H]1C[C@H](N)[C@H](O)[C@H](C)O1", "note": "[DOXORUBICIN]", "values": [
      {"measurement": "IC50", "setting": "[1]", "value": 4.8, "unit": "µM"},
      {"measurement": "IC50", "setting": "[2]", "value": 0.5, "unit": "µM"},
      {"measurement": "IC50", "setting": "[3]", "value": "> 10", "unit": "µM"},
      {"measurement": "IC50", "setting": "[4]", "value": "> 10", "unit": "µM"}
    ]},
    {"smiles": "CCCCCCCCCC(=O)O[C@H]1C=C2[C@@H](OC(C)=O)O[C@@H](OC(C)=O)[C@]23[C@@H](OC2OC[C@@H](O)[C@H](O)[C@H]2O)C[C@@H](C)[C@@](C)(C[C@H](O)C2=CCOOC2)[C@@H]3C1", "note": "(relative stereo)", "values": [
      {"measurement": "IC50", "setting": "[1]", "value": "> 10", "unit": "µM"},
      {"measurement": "IC50", "setting": "[2]", "value": 8, "unit": "µM"},
      {"measurement": "IC50", "setting": "[3]", "value": "> 10", "unit": "µM"},
      {"measurement": "IC50", "setting": "[4]", "value": "> 10", "unit": "µM"}
    ]},
    {"smiles": "C=CC(=C)[C@@H](O)C[C@]1(C)[C@H](C)C[C@H](OC2OC[C@@H](O)[C@H](O)[C@H]2O)[C@@]23C(=C[C@H](OC(=O)CCCCCCCCC)C[C@@H]12)[C@@H](OC(C)=O)O[C@H]3OC(C)=O", "note": "(relative stereo)", "values": [
      {"measurement": "IC50", "setting": "[1]", "value": "> 10", "unit": "µM"},
      {"measurement": "IC50", "setting": "[2]", "value": 9.1, "unit": "µM"},
      {"measurement": "IC50", "setting": "[3]", "value": "> 10", "unit": "µM"},
      {"measurement": "IC50", "setting": "[4]", "value": "> 10", "unit": "µM"}
    ]},
    {"smiles": "CC[C@@]1(O)C(=O)OCc2c1cc1n(c2=O)Cc2cc3ccccc3nc2-1", "note": "[CAMPTOTHECIN]", "values": [
      {"measurement": "IC50", "setting": "[1]", "value": "> 10", "unit": "µM"},
      {"measurement": "IC50", "setting": "[2]", "value": 0.08, "unit": "µM"},
      {"measurement": "IC50", "setting": "[3]", "value": "> 10", "unit": "µM"},
      {"measurement": "IC50", "setting": "[4]", "value": 0.3, "unit": "µM"}
    ]},
    {"smiles": "C=CC(=C)CC[C@]1(C)[C@H](C)C[C@H](OC(=O)/C=C/c2ccccc2)[C@@]23C(=C[C@H](O)C[C@@H]12)[C@@H](OC(C)=O)O[C@H]3OC(C)=O", "note": "(relative stereo)", "values": [
      {"measurement": "IC50", "setting": "[1]", "value": "> 10", "unit": "µM"},
      {"measurement": "IC50", "setting": "[2]", "value": 5.3, "unit": "µM"},
      {"measurement": "IC50", "setting": "[3]", "value": "> 10", "unit": "µM"},
      {"measurement": "IC50", "setting": "[4]", "value": 8.6, "unit": "µM"}
    ]},
    {"smiles": "CC(=O)O[C@H]1O[C@@H](OC(C)=O)[C@]23C1=C[C@H](O)C[C@H]2[C@](C)(CCC1=CCOOC1)[C@H](C)C[C@@H]3OC(=O)/C=C/c1ccccc1", "note": "(relative stereo)", "values": [
      {"measurement": "IC50", "setting": "[1]", "value": 6.9, "unit": "µM"},
      {"measurement": "IC50", "setting": "[2]", "value": 1.9, "unit": "µM"},
      {"measurement": "IC50", "setting": "[3]", "value": "> 10", "unit": "µM"},
      {"measurement": "IC50", "setting": "[4]", "value": 7.5, "unit": "µM"}
    ]},
    {"smiles": "C=CC(=C)CC[C@]1(C)[C@H](C)C[C@H](OC(=O)CC(O)CCCCCCCCC)[C@@]23C(=C[C@H](O)C[C@@H]12)[C@@H](OC(C)=O)O[C@H]3OC(C)=O", "note": "(relative stereo)", "values": [
      {"measurement": "IC50", "setting": "[1]", "value": 7.4, "unit": "µM"},
      {"measurement": "IC50", "setting": "[2]", "value": 2.5, "unit": "µM"},
      {"measurement": "IC50", "setting": "[3]", "value": "> 10", "unit": "µM"},
      {"measurement": "IC50", "setting": "[4]", "value": 5.7, "unit": "µM"}
    ]},
    {"smiles": "C=CC(=C)CC[C@]1(C)[C@H](C)CC[C@@]23C(=CC(=O)C[C@@H]12)[C@@H](OC(C)=O)O[C@H]3OC(C)=O", "note": "(relative stereo)", "values": [
      {"measurement": "IC50", "setting": "[1]", "value": "> 10", "unit": "µM"},
      {"measurement": "IC50", "setting": "[2]", "value": 9.5, "unit": "µM"},
      {"measurement": "IC50", "setting": "[3]", "value": "> 10", "unit": "µM"},
      {"measurement": "IC50", "setting": "[4]", "value": "> 10", "unit": "µM"}
    ]}
  ]
}
